A short description of data set [1]: Cytotoxicity against human HeLa cells assessed as cell viability at 25 uM after 48 hrs by resazurin dye-based fluorescence assay. Particulars: read-out: Activity. The essentials:
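HeLa cells seeded at 6.7 × 10^4 per well in DMEM with 10% foetal bovine serum and penicillin/streptomycin/amphotericin B. Grown 24 h at 37 °C, 5% CO2, then exposed to compound at 25 μM final for 48 h. Resazurin added and fluorescence read (Ex 560/Em 590 nm) after 2–4 h more. Viability expressed as % of no-compound control wells.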

The target in data set [2] is Human immunodeficiency virus type 1 integrase (Human immunodeficiency virus 1, UniProt Q7ZJM1). As to the kind of experiment: Inhibition of HIV1 subtype C recombinant integrase strand transfer activity preincubated for 45 mins with double-stranded biotinylated donor DNA followed by addition of double stranded FITC-labelled target DNA and measured after 60 mins relative to control.

The results in this text go back to ChEMBL document CHEMBL4368863, “Evaluation of novel N'-(3-hydroxybenzoyl)-2-oxo-2H-chromene-3-carbohydrazide derivatives as potential HIV-1 integrase inhibitors” (Medchemcomm, 2019).

Sequence of Human immunodeficiency virus type 1 integrase (Q7ZJM1 whole entry): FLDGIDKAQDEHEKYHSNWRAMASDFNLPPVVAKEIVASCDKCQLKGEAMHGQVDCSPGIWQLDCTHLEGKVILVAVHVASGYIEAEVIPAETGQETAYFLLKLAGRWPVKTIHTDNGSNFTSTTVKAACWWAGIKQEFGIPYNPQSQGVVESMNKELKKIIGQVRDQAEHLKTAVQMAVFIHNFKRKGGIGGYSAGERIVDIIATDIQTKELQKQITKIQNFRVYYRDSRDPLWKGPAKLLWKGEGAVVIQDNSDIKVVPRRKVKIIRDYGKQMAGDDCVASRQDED

For `O=C(NNC(=O)c1cc2cc(Br)ccc2oc1=O)c1cc(Cl)ccc1O`, the viability at 48 h, 25 µM in data set [1] was > 70%. Further, in data set [2], the IC50 amounted to 175 nM.
For `O=C(NNC(=O)c1cc2ccccc2oc1=O)c1ccccc1O`, in that order: > 70% and 70 nM.
For `CCOc1cccc2cc(C(=O)NNC(=O)c3cc(Cl)ccc3O)c(=O)oc12`, in that order: > 70% and 31 nM.
Regarding `COc1cccc(C(=O)NNC(=O)c2cc3ccccc3oc2=O)c1O`, in data set [1], the viability at 48 h, 25 µM is > 70%.
For the compound `O=C(NNC(=O)c1cc2cc(Cl)ccc2oc1=O)c1ccccc1O`, the viability at 48 h, 25 µM in data set [1] was > 70%. The IC50 in data set [2] worked out at 13 nM.
`O=C(NNC(=O)c1cc2cc(Br)ccc2oc1=O)c1ccccc1O`: the viability at 48 h, 25 µM in data set [1] is > 70%. Moreover, the IC50 in data set [2] amounted to 14 nM.
For `COc1cccc2cc(C(=O)NNC(=O)c3cc(Cl)ccc3O)c(=O)oc12`, in that order: > 70% and 23 nM.
With `CCOc1cccc2cc(C(=O)NNC(=O)c3cc(OC)ccc3O)c(=O)oc12`, the viability at 48 h, 25 µM in data set [1] is > 70%. Moreover, the IC50 in data set [2] was 592 nM.
The like results for `COc1ccc(O)c(C(=O)NNC(=O)c2cc3cccc(OC)c3oc2=O)c1` were, in that order, > 70% and 901 nM.
The like results for `CCOc1cccc2cc(C(=O)NNC(=O)c3ccccc3O)c(=O)oc12` were, in that order, > 70% and 104 nM.
Take `COc1cccc(C(=O)NNC(=O)c2cc3cc(Br)ccc3oc2=O)c1O`: the viability at 48 h, 25 µM in data set [1] is > 70%.
For the compound `COc1ccc(O)c(C(=O)NNC(=O)c2cc3cc(Br)ccc3oc2=O)c1`, the viability at 48 h, 25 µM in data set [1] was > 70%. Moreover, the IC50 in data set [2] stood at 163 nM.
Turning to `CCOc1cccc2cc(C(=O)NNC(=O)c3cccc(OC)c3O)c(=O)oc12`, the viability at 48 h, 25 µM in data set [1] was > 70%.
As for `COc1ccc(O)c(C(=O)NNC(=O)c2cc3cc(Cl)ccc3oc2=O)c1`, the viability at 48 h, 25 µM in data set [1] is > 70%. Moreover, the IC50 in data set [2] was 605 nM.
The like results for `O=C(NNC(=O)c1cc2ccccc2oc1=O)c1cc(Cl)ccc1O` were, in that order, > 70% and 33 nM.
With `COc1cccc(C(=O)NNC(=O)c2cc3cccc(OC)c3oc2=O)c1O`, the viability at 48 h, 25 µM in data set [1] was > 70%.
On to `COc1cccc(C(=O)NNC(=O)c2cc3cc(Cl)ccc3oc2=O)c1O`, for which, in data set [1], the viability at 48 h, 25 µM is > 70%.
Regarding `COc1cccc2cc(C(=O)NNC(=O)c3ccccc3O)c(=O)oc12`, the viability at 48 h, 25 µM in data set [1] is > 70%. The IC50 in data set [2] worked out at 47 nM.
The like results for `COc1ccc(O)c(C(=O)NNC(=O)c2cc3ccccc3oc2=O)c1` were, in that order, > 70% and 5800 nM.
As for `O=C(NNC(=O)c1cc2cc(Cl)ccc2oc1=O)c1cc(Cl)ccc1O`, the viability at 48 h, 25 µM in data set [1] is > 70%. The IC50 in data set [2] worked out at 41 nM.
